From ChEMBL document CHEMBL4373689, “Ferulic Acid Esters and Withanolides: In Search of Withania somnifera GABAA Receptor Modulators” (J Nat Prod, 2019) come the findings set out here.

One may read the EC50 as the midpoint of the concentration-response curve. A word on the inhibition: it is the share of the control response that was lost under treatment.

Activity calls are given as the source filed them. The rule behind the calls is not given here.

The target of test [1] is T1, GABA-A receptor; anion channel (Rattus norvegicus) (UniProt O09028+P15431+P18506+P18508+P19969+P20236+P23574+P23576+P28471+P28473+P30191+P62813+P63079+P63138+Q91ZM7+Q9ES14). Briefly: Activation of GABAA receptor in Sprague-Dawley rat dentate gyrus hippocampal granule neurons assessed as holding current at 10 uM by whole-cell patch-clamp method. It counts as protein-complex assay. Put shortly:
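Rat dentate gyrus granule cells. Holding current was monitored with no electrical stimulation, before and after perfusion of 10 μM compound, to test for direct GABAAR activation.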

The target of test [2] is T1, GABA-A receptor; anion channel (Rattus norvegicus). Briefly: Modulation of GABAA receptor in electrically stimulated Sprague-Dawley rat dentate gyrus hippocampal granule neurons assessed as GABA induced IPSC amplitude at 10 uM at holding potential of -65 mV by whole-cell patch-clamp method. It counts as protein-complex assay. The method in brief:
(§1)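 Rat dentate gyrus granule cells gave evoked IPSCs. Stimulus intensity was set at the start of each recording to give about 30% of maximal amplitude, and bicuculline (20 μM) suppression confirmed GABAAR mediation. IPSCs were recorded before and after perfusion of 10 μM compound, and results are given as percent change from baseline (means ± SEM, n = cells).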

The target is the same in test [3]. Briefly: Modulation of GABAA receptor in electrically stimulated Sprague-Dawley rat dentate gyrus hippocampal granule neurons assessed as increase in GABA induced IPSC amplitude at 10 uM at holding potential of -65 mV by whole-cell patch-clamp method relative to control. It counts as protein-complex assay. The method in brief: as §1
Background: The patch-clamp technique gives a direct electrical read-out from membranes.

Test [4] has the same target. The test is described as follows: Modulation of GABAA receptor in electrically stimulated Sprague-Dawley rat dentate gyrus hippocampal granule neurons assessed as maximal potentiation of GABA induced IPSC amplitude at 100 uM at holding potential of -65 mV by whole-cell patch-clamp method relative to control. Format: protein-complex assay.
The target in test [5] is GABA-A receptor; anion channel. Briefly: Modulation of GABAA receptor in electrically stimulated Sprague-Dawley rat dentate gyrus hippocampal granule neurons assessed as potentiation of GABA induced IPSC amplitude at holding potential of -65 mV by whole-cell patch-clamp method. Format: protein-complex assay.
Test [6] addresses T1, GABA-A receptor; anion channel (Rattus norvegicus). Briefly: Modulation of GABAA receptor in electrically stimulated Sprague-Dawley rat dentate gyrus hippocampal granule neurons assessed as decrease in GABA induced IPSC amplitude at 10 uM at holding potential of -65 mV by whole-cell patch-clamp method relative to control. Format: protein-complex assay. Put shortly:
as §1

Test [7] shares this target. Conditions: Sprague-Dawley, 20 uM.

`CC1=C(CO)C(=O)O[C@@H]([C@H](C)[C@H]2CC[C@H]3[C@@H]4C=CC5=CC=CC(=O)[C@]5(C)[C@H]4CC[C@]23C)C1`: the outcome in test [1] and in test [2] was inactive.
Regarding `CC1=C(CO)C(=O)O[C@@H]([C@@H](C)[C@H]2CC[C@H]3[C@@H]4C[C@H]5O[C@]56[C@@H](O)C=CC(=O)[C@]6(C)[C@H]4CC[C@]23C)C1`, the result in test [1] and in test [2] was inactive.
For `COc1cc(/C=C/C(=O)OCCCCCOC(=O)/C=C/c2ccc(O)c(OC)c2)ccc1O`, the outcome in test [1] and in test [2] was inactive.
As for `CCCCCCCCCCCCCCCCCCCCCOC(=O)/C=C/c1ccc(O)c(OC)c1`, the result in test [1] was inactive. Also, the Activity in test [3] stood at 48.2%; in test [4], 74%. Besides, in test [5], the EC50 is 7.9 µM.
In the case of `CC1=C(C)C(=O)O[C@@H]([C@@](C)(O)[C@H]2CC[C@H]3[C@@H]4[C@@H]5O[C@@H]5[C@@]5(O)CC=CC(=O)[C@]5(C)[C@H]4CC[C@]23C)C1`, the inhibition in test [6] came out at 20.8%. In test [1], the result was inactive.
Regarding `CCCCCCCCCCCCCCCCCCOC(=O)/C=C/c1ccc(O)c(OC)c1`, the inhibition in test [6] came out at 35.8%. Further, in test [1], the result was inactive.
With `CN1CCc2cc3c(cc2[C@H]1[C@@H]1OC(=O)c2c1ccc1c2OCO1)OCO3`, in test [7], the inhibition entry is “Active”.
`CC1=C(C)C(=O)O[C@@H]([C@H](C)[C@H]2CC[C@H]3[C@@H]4[C@@H]5O[C@@H]5[C@@]5(O)CC=CC(=O)[C@]5(C)[C@H]4CC[C@]23C)C1`: in test [1], the outcome was inactive. The Activity in test [3] amounted to 29.4%.
As to `CCCCCCCCCCCCCCCCCCCOC(=O)/C=C/c1ccc(O)c(OC)c1`, the inhibition in test [6] came out at 36.5%. Also, in test [1], the result was inactive.
The like results for `CC1=C(C)C(=O)O[C@@H]([C@](C)(O)[C@H]2CC[C@H]3[C@@H]4C=CC5=CC=CC(=O)[C@]5(C)[C@H]4CC[C@]23C)C1` were, in that order, 28.6% and “inactive”.
